How the values were obtained:
Type in all cases: functional
[1] = test system: UACC-257; assay: Cytotoxicity against human UACC257 cells assessed as cell growth at 10^-5 M after 48 hrs by SRB assay; conditions: UACC-257, 48 h, read-out: Activity
[2] = test system: A498; assay: Cytotoxicity against human A498 cells assessed as cell growth at 10^-5 M after 48 hrs by SRB assay; conditions: A498, 48 h, read-out: Activity
Summary of the method: (§1)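 NCI-60 screen: lines kept in RPMI 1640 with 5% FBS, seeded at 5000–40,000 cells/well by doubling time, preincubated 24 h at 37 °C in 5% CO2. Time-zero plates TCA-fixed at drug addition. DMSO stocks diluted in medium, 48 h exposure. Fixation in cold TCA (final 10% adherent, 16% suspension), 0.4% SRB stain, solubilised in 10 mM Tris base, A515. Percent growth computed against control and time-zero.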

[3] = test system: SK-OV-3; assay: Growth inhibition of human SKOV3 cells after 48 hrs by SRB assay; conditions: SK-OV-3, 48 h; for CC50: read-out: LC50 (the source's name)
Summary of the method: (§2)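 Adherent NCI-60 lines grown in RPMI 1640 with 5% FBS, seeded at 5000–40,000 cells/well, and preincubated 24 h at 37 °C, 5% CO2. Compound, stocked in DMSO, given either once at 10^-5 M or at five 10-fold dilutions for 48 h. Cells fixed with cold TCA (final 10%), stained with 0.4% SRB, and read at 515 nm. GI50 taken as 50% reduction in net protein increase versus time-zero and control plates.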

[4] = test system: ACHN; assay: Growth inhibition of human ACHN cells after 48 hrs by SRB assay; conditions: for CC50: read-out: LC50 (the source's name)
Summary of the method: (§3)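 Same 48 h NCI-60 five-dose SRB protocol. Adherent lines were fixed with cold TCA at 10% final; suspension lines such as CCRF-CEM were fixed with 16% final TCA. Stain was 0.4% SRB in 1% acetic acid for 10 min, solubilized in 10 mM Tris base and read at 515 nm. GI50 came from log concentration–growth curves, solving [(Ti−Tz)/(C−Tz)]×100 = 50.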

[5] = test system: CAKI-1; assay: Growth inhibition of human Caki1 cells after 48 hrs by SRB assay; conditions: CAKI-1, 48 h; summary of the method: as §3
[6] = test system: BT-549; assay: Cytotoxicity against human BT549 cells assessed as cell growth at 10^-5 M after 48 hrs by SRB assay; conditions: BT-549, 48 h, read-out: Activity; summary of the method: as §1
[7] = Growth inhibition of human […] cells after 48 hrs by SRB assay
[8] = test system: HCT-116; assay: Cytotoxicity against human HCT116 cells assessed as cell growth at 10^-7 M after 48 hrs by SRB assay; conditions: HCT-116, 48 h, read-out: Activity
Summary of the method: (§4)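 NCI-60 five-dose screen. Cells were grown in RPMI 1640 with 5% FBS and seeded at 5000–40,000 cells/well according to doubling time. They were pre-incubated 24 h at 37 °C in 5% CO₂, and time-zero (Tz) plates were TCA-fixed at drug addition. Five 10-fold dilutions of DMSO stock were applied for 48 h. Read-out was SRB staining, 515 nm absorbance, with percent growth calculated versus Tz and untreated control.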

[9] = test system: HCT-15; assay: Cytotoxicity against human HCT15 cells assessed as cell growth at 10^-7 M after 48 hrs by SRB assay; conditions: HCT-15, 48 h, read-out: Activity; summary of the method: as §4
[10] = test system: SK-MEL-2; assay: Cytotoxicity against human SK-MEL-2 cells assessed as cell growth at 10^-7 M after 48 hrs by SRB assay; conditions: SK-MEL-2, 48 h, read-out: Activity
[11] = test system: UACC-62; assay: Cytotoxicity against human UACC62 cells assessed as cell growth at 10^-7 M after 48 hrs by SRB assay; conditions: UACC-62, 48 h, read-out: Activity
[12] = test system: SW-620; assay: Cytotoxicity against human SW620 cells assessed as cell growth at 10^-4 M after 48 hrs by SRB assay; conditions: SW-620, 48 h, read-out: Activity
[13] = test system: SF-295; assay: Cytotoxicity against human SF295 cells assessed as cell growth at 10^-4 M after 48 hrs by SRB assay; conditions: SF-295, 48 h, read-out: Activity
[14] = test system: OVCAR-3; assay: Cytotoxicity against human OVCAR3 cells assessed as cell growth at 10^-4 M after 48 hrs by SRB assay; conditions: OVCAR-3, 48 h, read-out: Activity
[15] = test system: 786-0; assay: Cytotoxicity against human 786-0 cells assessed as cell growth at 10^-4 M after 48 hrs by SRB assay; conditions: 786-0, 48 h, read-out: Activity; summary of the method: as §1
[16] = test system: ACHN; assay: Cytotoxicity against human ACHN cells assessed as cell growth at 10^-4 M after 48 hrs by SRB assay; conditions: read-out: Activity; summary of the method: as §1
[17] = test system: SK-OV-3; assay: Cytotoxicity against human SKOV3 cells assessed as cell growth at 10^-7 M after 48 hrs by SRB assay; conditions: SK-OV-3, 48 h, read-out: Activity
[18] = test system: TK-10; assay: Cytotoxicity against human TK10 cells assessed as cell growth at 10^-7 M after 48 hrs by SRB assay; conditions: TK-10, 48 h, read-out: Activity
[19] = Cytotoxicity against human Hs 578T cells assessed as cell growth at 10^-7 M after 48 hrs by SRB assay; conditions: read-out: Activity; summary of the method: as §4
[20] = test system: LOX IMVI; assay: Cytotoxicity against human LOXIMVI cells assessed as cell growth at 10^-8 M after 48 hrs by SRB assay; conditions: read-out: Activity
[21] = test system: SK-MEL-2; assay: Cytotoxicity against human SK-MEL-2 cells assessed as cell growth at 10^-8 M after 48 hrs by SRB assay; conditions: SK-MEL-2, 48 h, read-out: Activity
[22] = Cytotoxicity against human NCI-ADR-RES cells assessed as cell growth at 10^-8 M after 48 hrs by SRB assay; conditions: read-out: Activity
[23] = test system: MCF7; assay: Cytotoxicity against human MCF7 cells assessed as cell growth at 10^-8 M after 48 hrs by SRB assay; conditions: MCF7, 48 h, read-out: Activity
[24] = test system: SF-295; assay: Cytotoxicity against human SF295 cells assessed as cell growth at 10^-6 M after 48 hrs by SRB assay; conditions: SF-295, 48 h, read-out: Activity
[25] = test system: HCT-15; assay: Growth inhibition of human HCT15 cells after 48 hrs by SRB assay; conditions: HCT-15, 48 h; for CC50: read-out: LC50 (the source's name); summary of the method: as §2
[26] = test system: KM12; assay: Growth inhibition of human KM12 cells after 48 hrs by SRB assay; conditions: KM12, 48 h; summary of the method: as §2
[27] = test system: T47D; assay: Cytotoxicity against human T47D cells assessed as cell growth at 10^-6 M after 48 hrs by SRB assay; conditions: read-out: Activity
[28] = test system: MOLT-4; assay: Cytotoxicity against human MOLT4 cells assessed as cell growth at 10^-5 M after 48 hrs by SRB assay; conditions: MOLT-4, 48 h, read-out: Activity
[29] = test system: A549; assay: Cytotoxicity against human A549 cells assessed as cell growth at 10^-5 M after 48 hrs by SRB assay; conditions: A549, 48 h, read-out: Activity; summary of the method: as §1

| Compound | growth at 10 µM [1] | growth at 10 µM [2] | GI50 [3] | TGI [3] | CC50 [3] | GI50 [4] | TGI [4] | CC50 [4] | GI50 [5] | LC50 (50% lethal concentration) [5] | TGI [5] | growth at 10 µM [6] | GI50 [7] | growth at 0.1 µM [8] | growth at 0.1 µM [9] | growth at 0.1 µM [10] | growth at 0.1 µM [11] | growth at 100 µM [12] | growth at 100 µM [13] | growth at 100 µM [14] | further results |
| --- | --- | --- | --- | --- | --- | --- | --- | --- | --- | --- | --- | --- | --- | --- | --- | --- | --- | --- | --- | --- | --- |
| COc1ccc(-c2nn3cc(-c4ccc(O)cc4O)nc3s2)cc1 | 36% | -50% | 1700 nM | 3.62 µM | 7.72 µM | 3.52 µM | > 100 µM | > 100 µM | 2070 nM | > 100 µM | 28.9 µM | 12% | 1920 nM | 93% | 92% | 96% | 95% | 6% | -13% | -14% | growth at 100 µM [15]: -33%; growth at 100 µM [16]: 6%; growth at 0.1 µM [17]: 94%; growth at 0.1 µM [18]: 105%; growth at 0.1 µM [19]: 93%; growth at 0.01 µM [20]: 101%; growth at 0.01 µM [21]: 93%; growth at 0.01 µM [22]: 101%; growth at 0.01 µM [23]: 92%; growth at 1 µM [24]: 74%; GI50 [25]: 5.13 µM; TGI [25]: > 100 µM; CC50 [25]: > 100 µM; Concentration killing 50% of cells (LC50) [26]: > 100 µM; GI50 [26]: 3.61 µM; TGI [26]: > 100 µM; growth at 1 µM [27]: 71%; growth at 10 µM [28]: 20%; growth at 10 µM [29]: 2% |
| COc1ccc(-c2nn3cc(-c4cccc(N)c4)nc3s2)cc1 | 63% | -17% | 2720 nM | 10.8 µM | 54.9 µM | 4.5 µM | 21.8 µM | 91.3 µM | 743 nM | > 100 µM | 10.9 µM | 24% | 2330 nM | 99% | 106% | 93% | 90% | -5% | -27% | -74% | growth at 100 µM [15]: -93%; growth at 100 µM [16]: -53%; growth at 0.1 µM [17]: 97%; growth at 0.1 µM [18]: 135%; growth at 0.1 µM [19]: 84%; growth at 0.01 µM [20]: 94%; growth at 0.01 µM [21]: 93%; growth at 0.01 µM [22]: 100%; growth at 0.01 µM [23]: 86%; growth at 1 µM [24]: 72%; GI50 [25]: 5.26 µM; TGI [25]: > 100 µM; CC50 [25]: > 100 µM; Concentration killing 50% of cells (LC50) [26]: > 100 µM; GI50 [26]: 5.34 µM; TGI [26]: 27.5 µM; growth at 1 µM [27]: 57%; growth at 10 µM [28]: 21%; growth at 10 µM [29]: 36% |

— ChEMBL document CHEMBL2146441, “2,6-Disubstituted imidazo[2,1-b][1,3,4]thiadiazoles: search for anticancer agents” (2012)
